Experiment [1] is described as follows: inhibitors of TNFa-induced NFkB p65 translocation, primary screen, imaging, HUVEC, MLSMR starter and 10KST1 sets (AID 438;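 active means inhibition above 20% together with a positive visual image hit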;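 further: compound added about 3h40 before a 20 min TNFalpha stimulation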;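 on inhibition: signal is the nuclear over cytoplasmic p65 intensity ratio per well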). The note with it: HUVEC TNFa-induced p65 nuclear translocation; cell count: measured here: nuclei count (cytotoxicity indicator), at 2.08 µM; inhibition: at 2 µM, stronger effect = higher value, 0% TNFa-plus-vehicle, 100% no-TNFa wells.
A short description of experiment [2]: inhibitors of mutant huntingtin aggregation, primary screen, imaging, exon1htt(103Q)mCFP cells, high-content imaging (AID 483;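 active means visual image review flags a hit and inhibition of aggregation exceeds 20%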;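 further: compound exposure lasted 3 days before fixation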;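 on nuclei count: percent of the per-plate median nuclei count of sample wells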). The note with it: exon1htt(103Q)mCFP cell line, aggregate imaging, at 2 µM; inhibition of aggregation: stronger effect = higher value; nuclei count: measured here: cell count, toxicity.
The nature of experiment [3]: inhibitors of E-selectin induction by TNFa, primary screen, imaging, HUVEC, immunofluorescence, MLSMR starter and 10KST1 sets (AID 487).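 On inhibition: signal is fraction of cell area covered by stained E-selectin grains.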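 On nuclei count: 100% = median nuclei count of all wells on the same plate.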 The following applies: HUVEC TNFalpha-induced E-selectin immunofluorescence imaging, at 2 µM; inhibition: stronger effect = higher value; nuclei count: measured here: cell number, toxicity.
In experiment [4] the target is Voltage-gated potassium channel subunit beta-2 (Rattus norvegicus) (UniProt P62483). The experiment is described as follows: KvBeta enzyme negative modulators, primary screen, biochemical, NADPH fluorescence (AID 622;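 active means fluorescence slope higher than the sample average by over 3 SD, cut at about -0.22 in these data, passing the limit was not always enough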;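 further: slope of raw intensity against log time taken from 70 to 1610 s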). The following applies: recombinant KvBeta, 4-cyanobenzaldehyde reduction, at 10 µM, stronger effect = higher value.
Experiment [5] has the same target. In words: KvBeta positive modulators, primary screen, biochemical, NADPH fluorescence (AID 623;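 active means NADPH fluorescence slope more negative than the mean of all samples by about 3 SD, 99.7% confidence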;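 further: fluorescence intensity change per second fitted from 20 to 320 s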). The note with it: Recombinant KvBeta, NADPH fluorescence decrease slope, 10 min; at 10 µM; stronger effect = lower value.
The target in experiment [6] is Muscarinic acetylcholine receptor M4 (Homo sapiens) (UniProt P08173). In words: compounds altering M4/GIRK thallium flux, either direction, primary screen, M4 allosteric agonist project, cell-based, HEK293 M4/GIRK, BTC-AM (AID 625;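 active means fluorescence slope after compound addition differing from the mean of all tested samples at 99.7% confidence, mostly higher but some lower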;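 further: thallium influx through GIRK channels coupled to M4 in HEK293 cells with BTC-AM dye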). The following applies: at 10 µM, actives lie on both sides. A digest of the protocol:
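Assay system: HEK293 cells with M4 receptor and GIRK channels / Controls: carbachol and DMSO controls / Schedule: 1 h dye loading, 2 min kinetic read / Technique: kinetic fluorescence with BTC-AM dye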

Experiment [7] can be described thus: inhibitors of Sendai virus-induced IRF3 signaling, primary screen, TLR/RLR signaling modifier project, cell-based, Sendai virus stimulus, luciferase, 10K MLSCN set (AID 602276;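 active means inhibition at or above 50% at 10 µM; inactive means inhibition below 50%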;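 further: firefly luciferase from ISG56 promoter only with Renilla not read in this screen; 0% = Sendai virus plus DMSO and 100% = medium plus DMSO without virus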). The note with it: HEK293 RL24 IRF3 luciferase reporter, at 10 µM, stronger effect = higher value.
A short description of experiment [8]: inhibitors of poly I:C-induced TLR3 signaling, primary screen, cell-based, poly I:C stimulus, luciferase, 10K MLSCN set (AID 602277;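 active means inhibition of the reporter signal at or above 50%; inactive means inhibition below 50%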). The following applies: HEK293-TLR3 RL24 IRF3 luciferase reporter, at 10 µM, stronger effect = higher value.

Activity calls are given as the source filed them.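 How the source made its calls, unless noted: active means visually confirmed hit in the image check and inhibition above 20%; inconclusive means visually confirmed hit but inhibition not above 20%; inactive means no visual hit in the image check.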

Sequence of Muscarinic acetylcholine receptor M4 (Homo sapiens) (P08173 whole entry, looked up): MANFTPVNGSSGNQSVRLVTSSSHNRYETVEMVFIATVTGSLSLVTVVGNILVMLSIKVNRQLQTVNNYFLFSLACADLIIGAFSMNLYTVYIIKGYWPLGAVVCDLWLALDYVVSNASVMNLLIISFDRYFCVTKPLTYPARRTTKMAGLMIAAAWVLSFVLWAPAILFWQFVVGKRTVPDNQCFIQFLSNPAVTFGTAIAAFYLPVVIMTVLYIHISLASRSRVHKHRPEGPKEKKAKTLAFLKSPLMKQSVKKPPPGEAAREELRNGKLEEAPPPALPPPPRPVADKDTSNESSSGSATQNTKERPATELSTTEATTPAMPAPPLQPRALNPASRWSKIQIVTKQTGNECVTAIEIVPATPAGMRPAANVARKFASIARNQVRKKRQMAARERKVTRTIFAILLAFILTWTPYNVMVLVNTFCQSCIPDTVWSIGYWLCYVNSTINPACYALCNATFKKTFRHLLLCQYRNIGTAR
Sequence of Voltage-gated potassium channel subunit beta-2 (Rattus norvegicus) (P62483 whole entry, looked up): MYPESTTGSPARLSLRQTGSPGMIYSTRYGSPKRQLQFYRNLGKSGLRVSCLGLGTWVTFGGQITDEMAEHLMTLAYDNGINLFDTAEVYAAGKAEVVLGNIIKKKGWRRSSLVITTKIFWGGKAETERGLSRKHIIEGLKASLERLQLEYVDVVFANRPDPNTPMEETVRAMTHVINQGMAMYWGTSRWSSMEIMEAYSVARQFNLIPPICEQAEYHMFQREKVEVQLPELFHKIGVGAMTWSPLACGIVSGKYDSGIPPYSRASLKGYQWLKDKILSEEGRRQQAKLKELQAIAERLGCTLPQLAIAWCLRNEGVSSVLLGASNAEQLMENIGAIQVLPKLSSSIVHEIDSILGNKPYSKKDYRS

For `Cc1onc(-c2c(Cl)cccc2Cl)c1C(=O)NCCN1CCOCC1`, the cell count in experiment [1] was 548. The inhibition in experiment [1] was 5.1% (inactive); in experiment [3] it was -48.2% (inactive); in experiment [7] it was 21.3% (inactive); in experiment [8], 16.3% (inactive). Moreover, the inhibition of aggregation in experiment [2] was -1.4% (inactive). For the same compound, the nuclei count in experiment [2] came out at 98.9%; in experiment [3], 108%. Also, the fluorescence slope in experiment [4] was -0.471 (inactive); in experiment [6], 0.00527 (inactive). In addition, the NADPH fluorescence slope in experiment [5] is 3e-06 (inactive).
Consider `Cc1nnc(SCC(=O)Nc2ccc3c(c2)OCCO3)n1CC1CCCO1` (centres undefined), for which the cell count in experiment [1] amounted to 662. The inhibition in experiment [1] is -5% (inactive); in experiment [3] it was -39.4% (inactive); in experiment [7], 14.8% (inactive); in experiment [8], 7.29% (inactive). In addition, the inhibition of aggregation in experiment [2] was -0.8% (inactive). Besides, the nuclei count in experiment [2] is 105%; in experiment [3] it was 114%. In addition, the fluorescence slope in experiment [4] was -0.341 (inactive); in experiment [6], 0.00537 (inactive). Also, in experiment [5], the NADPH fluorescence slope is -5.6e-05 (inactive).
For the compound `Cc1cc(C)cc(NC(=O)N2CCC(c3nc4ccccc4o3)CC2)c1`, in experiment [1], the cell count stood at 405. Besides, the inhibition in experiment [1] was 7.5% (inactive); in experiment [3] it was -66.7% (inactive); in experiment [7], 13.6% (inactive); in experiment [8] it was 18.7% (inactive). For the same compound, in experiment [2], the inhibition of aggregation was -19.5% (inactive). Also, the nuclei count came out at 94.7% in experiment [2] and 110% in experiment [3]. Further, the fluorescence slope is -0.494 (inactive) in experiment [4] and 0.00524 (inactive) in experiment [6]. Further, in experiment [5], the NADPH fluorescence slope was 0.00013 (inactive).
Regarding `C=CCSc1ncccc1C(=O)O`, the cell count in experiment [1] was found to be 709. Also, the inhibition in experiment [1] was 6.9% (inactive); in experiment [3], -36.4% (inactive); in experiment [7], -12.7% (inactive); in experiment [8] it was -3.04% (inactive). The inhibition of aggregation in experiment [2] was -8.1% (inactive). Moreover, the nuclei count was 108% in experiment [2] and 111% in experiment [3]. The fluorescence slope in experiment [4] is -0.556 (inactive); in experiment [6], 0.00662 (inactive). Also, the NADPH fluorescence slope in experiment [5] is -6.2e-05 (inactive).
Take `COc1cccc(-c2cc(C(=O)Nc3cc(C)n(Cc4ccc(Cl)cc4)n3)no2)c1`: the cell count in experiment [1] amounted to 498. Also, the inhibition was -5.7% (inactive) in experiment [1], 38.9% (inactive) in experiment [3], 18.7% (inactive) in experiment [7] and -60.3% (inactive) in experiment [8]. Besides, in experiment [2], the inhibition of aggregation is 10.2% (inactive). In addition, the nuclei count in experiment [2] and in experiment [3] was 100% each time. Further, the fluorescence slope in experiment [4] is -0.211 (inactive); in experiment [6], 0.0105 (inactive). Besides, the NADPH fluorescence slope in experiment [5] was -2.5e-05 (inactive).
Turning to `Cc1ccccc1-c1noc(N)c1C#N`, the cell count in experiment [1] was determined as 515. In addition, the inhibition in experiment [1] is 5.3% (inactive); in experiment [3], 4.6% (inactive); in experiment [7], 12.5% (inactive); in experiment [8] it was -2.11% (inactive). Besides, the inhibition of aggregation in experiment [2] was -0.5% (inactive). The nuclei count in experiment [2] was determined as 95.2%; in experiment [3], 103%. In addition, the fluorescence slope is -0.317 (inactive) in experiment [4] and 0.00617 (inactive) in experiment [6]. Moreover, the NADPH fluorescence slope in experiment [5] was -2.3e-05 (inactive).
Turning to `Cc1ccc(C)c(Cn2c(=O)n(CCC(=O)NCc3ccco3)c(=O)c3sccc32)c1`, in experiment [1], the cell count was found to be 506. The inhibition in experiment [1] is -4.5% (inactive); in experiment [3], 17.2% (inactive); in experiment [7], 19.5% (inactive); in experiment [8], 16.1% (inactive). Further, in experiment [2], the inhibition of aggregation was 3.9% (inactive). Also, the nuclei count in experiment [2] came out at 95.3%; in experiment [3], 93.3%. In addition, the fluorescence slope in experiment [4] is -0.572 (inactive); in experiment [6] it was 0.00734 (inactive). The NADPH fluorescence slope in experiment [5] was -5.2e-06 (inactive).
For `O=C(Cn1ncc2ccccc21)N1CCN(c2cccc(C(F)(F)F)c2)CC1`, the cell count in experiment [1] worked out at 659. Moreover, the inhibition in experiment [1] was -5.8% (inactive); in experiment [3] it was -16.1% (inactive); in experiment [7], 12% (inactive); in experiment [8], 21.1% (inactive). Further, the inhibition of aggregation in experiment [2] is 1.3% (inactive). The nuclei count came out at 114% in experiment [2] and 122% in experiment [3]. The results for the fluorescence slope in experiment [4] and in experiment [6] were -0.378 (inactive) and 0.00602 (inactive), respectively. Also, the NADPH fluorescence slope in experiment [5] is -2.5e-05 (inactive).
Take `CC1C(c2ccccc2)N(C)CCC12NC(=O)NC2=O` (centres undefined): in experiment [1], the cell count stood at 315. In addition, the inhibition was -0.8% (inactive) in experiment [1], -43% (inactive) in experiment [3], -0.144% (inactive) in experiment [7] and 3.49% (inactive) in experiment [8]. Also, in experiment [2], the inhibition of aggregation is -12.3% (inactive). Also, the results for the nuclei count in experiment [2] and in experiment [3] were 108% and 135%, respectively. For the same compound, the fluorescence slope was -0.397 (inactive) in experiment [4] and 0.00604 (inactive) in experiment [6]. In addition, the NADPH fluorescence slope in experiment [5] was 6.4e-05 (inactive).
In the case of `CCOC(=O)CNS(=O)(=O)c1c(C)noc1C`, the cell count in experiment [1] was determined as 562. In addition, the inhibition in experiment [1] was -2.5% (inactive); in experiment [3], -40.9% (inactive); in experiment [7], 1.51% (inactive); in experiment [8], 2.6% (inactive). Also, the inhibition of aggregation in experiment [2] is -0.2% (inactive). For the same compound, the figures for the nuclei count in experiment [2] and in experiment [3] were 108% and 105%, respectively. Moreover, the fluorescence slope was -0.441 (inactive) in experiment [4] and 0.00456 (inactive) in experiment [6]. The NADPH fluorescence slope in experiment [5] is -0.000338 (inactive).
`CCCS(=O)(=O)N1CCCC(C(=O)N2CCC(Cc3ccccc3)CC2)C1` (centres undefined): in experiment [1], the cell count was found to be 662. Also, the inhibition is -11.9% (inactive) in experiment [1], -82.7% (inactive) in experiment [3], 11.3% (inactive) in experiment [7] and 12.1% (inactive) in experiment [8]. For the same compound, the inhibition of aggregation in experiment [2] was 5% (inactive). Besides, the nuclei count in experiment [2] turned out to be 105%; in experiment [3] it was 106%. Moreover, the fluorescence slope was -0.5 (inactive) in experiment [4] and 0.00325 (inactive) in experiment [6]. Further, the NADPH fluorescence slope in experiment [5] was -0.000282 (inactive).
As for `CCn1c(=N)n(CC(O)COc2cccc(C)c2)c2ccccc21` (centres undefined), in experiment [1], the cell count is 289. For the same compound, the inhibition is -4.7% (inactive) in experiment [1], -9.5% (inactive) in experiment [3], -0.649% (inactive) in experiment [7] and -11.2% (inactive) in experiment [8]. Moreover, in experiment [2], the inhibition of aggregation was -15.2% (inactive). The figures for the nuclei count in experiment [2] and in experiment [3] were 94.9% and 112%, respectively. Besides, the results for the fluorescence slope in experiment [4] and in experiment [6] were -0.517 (inactive) and 0.00395 (inactive), respectively. The NADPH fluorescence slope in experiment [5] is 4.3e-05 (inactive).
For `CC(C)n1c(=NC(=O)c2ccco2)c(C#N)cc2c(=O)n3ccccc3cc21`, the cell count in experiment [1] was 378. Moreover, the inhibition in experiment [1] was 1.7% (inactive); in experiment [3], -45.7% (inactive); in experiment [7], -23.8% (inactive); in experiment [8], -8.73% (inactive). Besides, the inhibition of aggregation in experiment [2] was -20.7% (inactive). Also, the nuclei count turned out to be 104% in experiment [2] and 112% in experiment [3]. The fluorescence slope in experiment [4] was -0.576 (inactive); in experiment [6], 0.00331 (inactive). Further, the NADPH fluorescence slope in experiment [5] was 3.1e-06 (inactive).
For `Oc1cnc2ccccc2c1CN1CCOCC1`, the cell count in experiment [1] came to 354. Moreover, the inhibition in experiment [1] was 0.4% (inactive); in experiment [3], -45.2% (inactive); in experiment [7] it was 18% (inactive); in experiment [8], 10.3% (inactive). In addition, in experiment [2], the inhibition of aggregation was -24.9% (inactive). Also, the nuclei count in experiment [2] was 111%; in experiment [3], 80.9%. Moreover, the fluorescence slope in experiment [4] is -0.542 (inactive); in experiment [6], 0.0061 (inactive). For the same compound, in experiment [5], the NADPH fluorescence slope is -1.4e-05 (inactive).
